Hits are enriched below; roughly 2.1% of the tested compounds scored in any of these assays.
NOD2-RIPK2 inh: inhibitors of human NOD2-RIPK2 interaction; O43353; CHO BLA complementation NOD2-RIPK2, CCF4 ratio; inhibition, % at 4.98 µM; hit rate 0.38% among 360,000; in the data active = inhibition above about 21%;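 note: 0% = vehicle only and 100% = reference blocker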
TLR4-MyD88 BLA: inhibitors of human TLR4-MyD88 binding. HeLa CL3-4 TLR4/MyD88 BLA complementation, FRET ratio. inhibition, % at 8.4 µM. hit rate 0.18% among 200,000. O00206+Q99836; in the data active = inhibition above about 25%;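 note: 0% = vehicle and 100% = reference inhibitor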
MIN6 prolif-1: MIN6 beta-cell proliferation induction; MIN6 cells proliferation, ATPlite luminescence, 48 h; cells starved in 0.2% serum; 100% = growth in 10% serum; proliferation, % at 10 µM; hit rate 0.29% among 330,000; AID 2380;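 active = compounds whose signal lies at least 3.5 SD above the mean of all wells on their plate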;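 note: 0% = DMSO-treated cells in low-serum medium and 100% = 10% serum control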
TLR9-MyD88 block: inhibitors of human TLR9-MyD88 binding. Q9NR96+Q99836. CHO BLA complementation TLR9-MyD88, CCF4 FRET ratio. inhibition, % at 4.98 µM. hit rate 0.21% among 340,000. AID 504734;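 active = inhibition above the mean over all tested compounds plus 3 SD, cut at about 21% in these data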;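 note: 0% = DMSO only wells and 100% = clavulanate BLA inhibitor control wells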
MC4R ag barr: agonists of human melanocortin 4 receptor (MC4R) beta-arrestin; P32245; U2OS MC4R beta-arrestin complementation, luminescence; percent of melanotan II response, DMSO zero; activation, % at 8.9 µM; hit rate 0.98% among 360,000;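 active = activation above a per-plate cutoff, the mean activation of sample wells on that plate plus 3 SD, cut at about 8% in these data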
MC4R antagonist: antagonists of human melanocortin 4 receptor (MC4R) | P32245 | AID 540295 | inhibition, % at 6.5 µM | MC4R-expressing cells, MTII-stimulated cAMP, LANCE TR-FRET | hit rate 0.48% among 360,000;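 active = inhibition above its plate's cutoff, the mean of tested wells on that plate plus 3 SD, cut at about 29% in these data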;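 note: 0% = Melanotan II alone and 100% = Melanotan II plus saturating MCL0020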
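System – human MC4R-expressing U2OS cells · Also added – Melanotan II · Dosing – one concentration, 6.5 µM nominal · Timing – 30-min compound, 1-h challenge, 1-h detection, room temperature · Measured by – Eu-cAMP/anti-cAMP TR-FRET, emission 671 nm · Replicates – singlicate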
MIN6 prolif-2: confirmation of inducers of beta-cell replication in MIN6 cells; shares compounds with MIN6 prolif-1; MIN6 beta-cell proliferation, ATPlite luminescence, 48 h; cells kept in 0.2% serum; scaled between 0.2% and 10% serum; proliferation increase, % at 50 µM; 920 tested, under 10 active;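 active = proliferation increase above 40% at any of the four tested concentrations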
Active calls of the source: *; . = no result shown.

SMILES	NOD2-RIPK2 inh	TLR4-MyD88 BLA	MIN6 prolif-1	TLR9-MyD88 block	MC4R ag barr	MC4R antagonist	MIN6 prolif-2
O=C(NNC1=NCCC1)c1cccc(Br)c1	-4	-16	9.7*	0	-1	4	4
COc1cc(/C=C/C(=O)O)cc(S(=O)(=O)NCc2ccco2)c1OC	-1	-2	-1	-15	2	24	.
CCOc1cc(/C=C(/C#N)c2nc3ccccc3[nH]2)ccc1Oc1ccc([N+](=O)[O-])cn1	9	11	-3	-10	3	-5	.
CC(=O)N1C(=O)N(C)C2C1N(C)C(=O)N2C(C)=O (centres undefined)	.	6	1	.	.	.	.
Cc1nc(N)c(C#N)c(-c2cccnc2)c1C	2	3	9.6*	5	1	10	10
C#CCOC(=O)c1ccc(-n2cncn2)nc1	-7	-2	5.9*	2	-1	3	-1
COc1ccc(C(=O)/C=C2/C(=O)Nc3ccccc32)cc1OC	10	.	-5	5	-1	-9	.
Cc1cc(NC(=O)c2cnn3c(C(F)F)cc(-c4ccccc4)nc23)no1	-6	4	0	-13	0	7	.
CCOc1ccccc1NC(=O)c1ccc(OCC(=O)N2CCOCC2)c(OC)c1	2	.	-3	-8	-4	10	.
CCOC(=O)CC1COc2ccccc2N1C(=O)c1cccc([N+](=O)[O-])c1 (centres undefined)	-7	.	3	-7	-1	8	.
CC1(c2nnnn2Cc2ccccc2)CCC(=O)N1CCc1ccccc1F (centres undefined)	-7	.	.	.	.	.	.
O=C(CCNC(=O)c1ccc([N+](=O)[O-])cc1)Nc1cccc(S(=O)(=O)N2CCOCC2)c1	6	.	-3	-6	1	13	.
CCOC(=O)c1c(NS(C)(=O)=O)sc2c1CCC(C)C2 (centres undefined)	-4	3	7.3*	-6	1	8	-6
CNCCCOc1cccc(OC(C)C)c1	13	-5	6.3*	-9	0	8	-1
N#CC1(N2CCN(C(=O)c3ccccc3)CC2)CCCCC1	2	.	2	14	-1	-1	.
CCOC(=O)c1cc[nH]c1CC(=O)NC	0	.	8.5*	-2	0	-1	-2
Brc1ccccc1/C=N/Nc1ccc2ccccc2n1	-9	-9	0	-11	-1	-3	.
CCc1c(C)c(C#N)c2nc3ccccc3n2c1N(C)C	-3	8	6.0*	-5	-1	-1	-2
CCS(=O)(=O)N1Cc2cc(C(=O)NCC3CC3)nc(-c3cccc(-c4cccnc4)c3)c2[C@@H]1CCO	-16	.	.	.	.	.	.
Cc1ccc(C(=O)Cn2c(C(=O)OCCO)cc3ccccc32)cc1	-7	.	-1	-2	0	-10	.
O=[N+]([O-])c1ccc(S(=O)(=O)Nc2nnc(C3CCCCC3)s2)cc1	-5	.	-2	-8	-1	8	.
CCOc1ccccc1N1CCN(C(=O)c2ccc(OCC(=O)N3CCOCC3)c(OC)c2)CC1	3	.	14*	9	-5	-2	-2
O=C(ON=C1CCN(c2ccc([N+](=O)[O-])cc2)CC1)c1ccccc1	-1	-15	1	-10	-1	4	.
Fc1ccc(OCc2nn[nH]n2)c(F)c1	4	.	7.1*	-3	1	25	0
Cc1ccc(-c2cn(-c3ccccc3)c(SCC(N)=O)n2)cc1C	-11	-8	7.6*	4	-3	6	-6
SMILES	NOD2-RIPK2 inh	TLR4-MyD88 BLA	MIN6 prolif-1	TLR9-MyD88 block	MC4R ag barr	MC4R antagonist	MIN6 prolif-2
CCN1CN(CCc2ccccc2)CNC1=S	4	-9	9.3*	-5	-2	-2	-3
O=C(CN(Cc1ccccc1Cl)C(=O)c1csnn1)NCCc1ccccc1	-1	.	6.0*	-3	-2	0	-4
Cc1cc(Cn2nnc(-c3ccc(Br)cc3)n2)cc(C)c1O	3	.	-2	3	0	-7	.
O=C(O)CCC(=O)N1N=C(c2ccco2)CC1c1cccs1 (centres undefined)	-3	0	0	-7	-1	6	.
CCc1ccccc1N(C(=O)c1snc(C(N)=O)c1N)C(C(=O)NCC1CCCO1)c1ccc(N(C)C)cc1 (centres undefined)	-9	.	8.7*	-1	-1	18	-1
COc1nc(N)nc(N)c1NS(=O)(=O)c1ccc(C)cc1	-9	.	9.8*	-6	-3	-5	0
COc1ccc2c(c1)C(=O)C(=O)N2CC1COc2ccccc2O1 (centres undefined)	12	.	-5	0	-2	-24	.
CCN1C(=O)N(CC)C2C1N(C(C)=O)C(=O)N2C(C)=O (centres undefined)	-6	-20	8.2*	0	-1	1	-1
Cc1nnc(NC(=O)CCC(=O)NC2CCCCCCC2)s1	1	.	0	-4	-2	7	.
COc1ccc(NS(=O)(=O)c2cc([N+](=O)[O-])ccc2N/N=C\c2c(C)[nH]c3ccccc23)cc1	9	10	-3	6	-3	0	.
O=C(Cn1nc(-c2ccccc2)oc1=O)OCC(=O)c1ccc(F)c(F)c1	-3	.	0	-16	-2	0	.
COc1ccc(-c2nnc(-c3ccc(Br)o3)o2)cc1OC	-8	-11	7.2*	-5	-1	7	2
CC1CCCCC12NC(=O)N(CC(=O)N1CCN(S(=O)(=O)/C=C/c3ccccc3)CC1)C2=O (centres undefined)	-4	.	0	-5	-2	2	.
CCc1nc(SCC(=O)N2CCCc3ccccc32)c2oc3ccccc3c2n1	3	-3	15*	-9	-2	-3	-6
Cc1ccccc1C(=O)OCC(=O)NCC1COc2ccccc2O1 (centres undefined)	-2	.	12*	0	0	24	-5
CC(=O)c1ccc(N(CC(=O)NC2CCCCC2)C(=O)c2csnn2)cc1	-3	.	6.6*	-9	-2	-1	0
COc1cc(Nc2nc3ccccc3n3nnnc23)cc(OC)c1OC	-7	-1	10*	-5	1	8	-6
CN(C)S(=O)(=O)c1cccc(NC(=O)COc2ccccc2C(=O)NCc2ccccc2)c1	-10	.	13*	0	1	12	-6
CCCC(=O)Nc1nn(CC)c2nc3ccc(C)cc3cc12	-7	.	9.5*	-8	-2	-8	1

High-throughput results from PubChem BioAssay.
